From ChEMBL document CHEMBL3868603, “Synthesis and evaluation of naphthyl bearing 1,2,3-triazole analogs as antiplasmodial agents, cytotoxicity and docking studies” (Bioorg Med Chem, 2017)

Assays:
[1] = Cytotoxicity against HEK293 cells assessed as decrease in cell viability at 100 uM after 48 hrs by MTT assay; format: toxicity, cell-based; conditions: human, hek293, 48 h
How it was run: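 HEK-293 in MEM with 10% FBS, seeded 10,000 cells/well, 24 h at 37°C, 5% CO2; treated 1–100 µM in triplicate with DMSO control and doxorubicin reference, 48 h. MTT added 1 h, dried, DMSO dissolved, absorbance 562 nm; IC50 as 50% absorbance reduction versus control, mean ± SD of three independent experiments.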

[2] = system: Plasmodium falciparum; assay: Antiplasmodial activity against pyrimethamine-sensitive Plasmodium falciparum 3D7 infected in human erythrocytes incubated for 50 hrs by SYBR green 1 dye based fluorescence assay; format: functional, cell-based; conditions: 3D7, 50 h
How it was run: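 Parasites cultured in RPMI 1640 with 10% human serum, erythrocytes at 2% haematocrit, 37°C, 5% O2/5% CO2/90% N2; sorbitol-synchronized rings. DMSO stocks serially 2-fold diluted; 1% ring-infected erythrocytes at 4% haematocrit, 50 h. SYBR Green 1 lysis buffer, fluorescence Ex 485/Em 530; chloroquine (500 nM) background subtracted, normalized to DMSO (0.05%), nonlinear regression IC50; two independent experiments in duplicate.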

[3] = system: Plasmodium falciparum; assay: Inhibition of trophozoite stage of Plasmodium falciparum DHFR assessed as reduction in NADPH depletion at 25 uM incubated for 30 mins followed by NADPH addition measured for 30 mins at 15 secs interval by UV/Vis spectrophotometric analysis
How it was run: (§1)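 Soluble extract from saponin-isolated trophozoites (culture at 15-16% parasitaemia), freeze-thaw, sonication, centrifugation; protein by Bradford. 500 µg extract in 1 ml assay buffer with inhibitor or 0.05% DMSO, 30 min room temperature, spun to remove precipitate; 60 µM NADPH and 50 µM DHA added, A340 decrease read every 15 s for 30 min; slope by linear regression as percent of control, representative experiment.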

[4] = system: Plasmodium falciparum; assay: Antiplasmodial activity against pyrimethamine-resistant Plasmodium falciparum Dd2 infected in human erythrocytes incubated for 50 hrs by SYBR green 1 dye based fluorescence assay; format: functional, cell-based; conditions: Dd2, 50 h
How it was run: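 Ring-stage sorbitol-synchronised parasites in RPMI 1640 with 10% human serum, 1% ring parasitaemia, 2% final haematocrit; compounds from DMSO stocks in 2-fold serial dilution; 37°C, 5% O2/5% CO2/90% N2, 50 h; lysis buffer with SYBR Green 1, fluorescence Ex 485/Em 530; chloroquine (500 nM) background subtracted, normalised to DMSO (0.05%) wells; nonlinear regression IC50; two independent experiments in duplicate.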

[5] = system: Plasmodium falciparum; assay: Potency index, ratio of pyrimethamine IC50 to compound IC50 for pyrimethamine-resistant Plasmodium falciparum Dd2 infected in human erythrocytes; format: functional
[6] = system: Plasmodium falciparum; assay: Inhibition of trophozoite stage of Plasmodium falciparum DHFR assessed as reduction in NADPH depletion at 50 uM incubated for 30 mins followed by NADPH addition measured for 30 mins at 15 secs interval by UV/Vis spectrophotometric analysis; how it was run: as §1

Structure (SMILES) | Activity [1] | IC50 [2] [µM] | inhibition [3] [%] | IC50 [4] [µM] | Ratio IC50 [5] | inhibition [6] [%]
O=C(O)CC[C@H](NC(=O)c1ccc(-n2cc(COc3ccc4cc(Br)ccc4c3)nn2)cc1)C(=O)O | Non-Toxic | 41.5 | – | – | – | –
C=CCn1cc(COc2ccc3cc(Br)ccc3c2)nn1 | Non-Toxic | 21.2 | 13 | – | – | –
CCCCCn1cc(COc2ccc3cc(Br)ccc3c2)nn1 | Non-Toxic | 26.2 | – | – | – | –
CCn1cc(COc2ccc3cc(Br)ccc3c2)nn1 | Non-Toxic | 23.6 | – | 34.2 | – | –
CCCCCn1cc(COc2ccc3ccccc3c2)nn1 | Non-Toxic | 46.5 | – | – | – | –
O=[N+]([O-])c1ccc(Cn2cc(COc3ccc4cc(Br)ccc4c3)nn2)cc1 | Non-Toxic | 14.7 | – | 13.6 | 3 | –
C=CCn1cc(COc2ccc3ccccc3c2)nn1 | Non-Toxic | 48.6 | – | – | – | –
c1ccc2cc(OCc3cn(C4CCCC4)nn3)ccc2c1 | Non-Toxic | 39 | – | – | – | –
CCc1nc(N)nc(N)c1-c1ccc(Cl)cc1 [PYRIMETHAMINE] | – | 0.047 | – | 34 | – | 25
CC(C)Cn1cc(COc2ccc3ccccc3c2)nn1 | Non-Toxic | 61.5 | – | – | – | –
Brc1ccc2cc(OCc3cn(C4CCCC4)nn3)ccc2c1 | Non-Toxic | 27.3 | – | – | – | –
O=[N+]([O-])c1ccc(Cn2cc(COc3ccc4ccccc4c3)nn2)cc1 | Non-Toxic | 39.6 | – | 41.6 | – | –
CCn1cc(COc2ccc3ccccc3c2)nn1 | Non-Toxic | 97.5 | – | – | – | –
CC(C)n1cc(COc2ccc3cc(Br)ccc3c2)nn1 | Non-Toxic | 21 | – | 24 | 3 | –
CCCn1cc(COc2ccc3ccccc3c2)nn1 | Non-Toxic | 54.5 | – | – | – | –
CCCn1cc(COc2ccc3cc(Br)ccc3c2)nn1 | Non-Toxic | 22.1 | – | 36.9 | – | –
CC(C)n1cc(COc2ccc3ccccc3c2)nn1 | Non-Toxic | 43.5 | – | – | – | –
c1ccc2cc(OCc3cn(CCN4CCOCC4)nn3)ccc2c1 | Non-Toxic | 80 | – | – | – | –
CC(C)Cn1cc(COc2ccc3cc(Br)ccc3c2)nn1 | Non-Toxic | 19.6 | 41 | 31 | 3 | –
